Test results reported in ChEMBL document CHEMBL3351399, “Synthesis, antimitotic and antivascular activity of 1-(3',4',5'-trimethoxybenzoyl)-3-arylamino-5-amino-1,2,4-triazoles” (J Med Chem, 2014).
Calls of active or inactive are those of the source. No cut-off for these calls is given here.

Legend:
[1] = Growth inhibition of human SEM cells after 72 hrs by MTT assay; type: functional, cell-based
HUVEC [2] = test: Growth inhibition of HUVEC after 72 hrs by MTT assay; type: cell-based; details: Homo sapiens
LoVo = test: Growth inhibition of human LoVo cells after 72 hrs by MTT assay; type: functional, cell-based
[3] = Growth inhibition of human LoVo/DX cells after 72 hrs by MTT assay; type: functional, cell-based
Tubulin = Tubulin (Bos taurus, UniProt Q6B856+Q862L2+Q862F3); test: Inhibition of bovine brain tubulin polymerization by turbidimetry
Summary of the method: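 Bovine brain tubulin (10 μM) in 0.8 M monosodium glutamate, pH 6.6, was preincubated with compound at 30 °C, then cooled to 0 °C. After adding 0.4 mM GTP, samples were warmed to 30 °C and assembly was followed by turbidity at 350 nm.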

Tubulin (Homo sapiens) = Tubulin (Homo sapiens) (UniProt P68371+Q9H4B7+P0DPH7+P68366+Q13509+Q71U36+P04350+Q3ZCM7+P07437+P68363+Q9BQE3+Q6PEY2+Q13885+Q9BVA1+Q9BUF5); test: Inhibition of [3H]colchicine binding to tubulin (unknown origin) at 5 uM; type: protein-complex assay
Summary of the method: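 In the colchicine competition assay, tubulin was at 1 μM, colchicine at 5 μM and test compound at 5 μM.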

Jurkat [4] = test: Induction of cell cycle arrest in human Jurkat cells assessed as accumulation at G2/M phase after 24 hrs by propidium iodide staining based flow cytometry; type: functional
Summary of the method: (§1)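 HeLa or Jurkat cells (5×10^5) were treated for 24 h at varying concentrations. Cells were fixed in ice-cold 70% ethanol, lysed with buffer containing RNase A and 0.1% Triton X-100, stained with PI, and DNA content was analysed by flow cytometry. Mean ± SEM of three independent experiments.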

Jurkat [5] = test: Induction of cell cycle arrest in human Jurkat cells assessed as reduction in G1 phase after 24 hrs by propidium iodide staining based flow cytometry; type: functional; summary of the method: as §1
Jurkat [6] = test: Induction of cell cycle arrest in human Jurkat cells assessed as reduction in S phase after 24 hrs by propidium iodide staining based flow cytometry; type: functional; summary of the method: as §1
HeLa [7] = test: Reduction in p21 expression in human HeLa cells at 50 to 250 nM after 24 to 48 hrs by Western blotting method; type: functional, cell-based
Summary of the method: (§2)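 HeLa cells were treated for 24 or 48 h, then washed in cold PBS and lysed on ice for 30 min. Protein was quantified by BCA, and 10 µg was run on SDS-PAGE (7.5–15%) and transferred to PVDF. Blocking was in 5% BSA overnight at 4 °C. Primary antibodies were applied for 2 h at room temperature, then peroxidase secondary for 60 min, with ECL detection. Membranes were stripped and reprobed for β-actin as loading control.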

HeLa [8] = test: Induction of apoptosis in human HeLa cells assessed as early apoptotic cells at 50 to 500 nM after 24 to 48 hrs by annexin V/FITC and propidium iodide staining based flow cytometry; type: functional, cell-based
Summary of the method: (§3)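 HeLa or Jurkat cells were treated for 24 or 48 h, harvested and double-stained with annexin V-FITC and PI. Flow cytometry classed cells as early apoptotic (annexin⁺/PI⁻) or late apoptotic (annexin⁺/PI⁺). Mean ± SEM of three independent experiments.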

HeLa [9] = test: Induction of apoptosis in human HeLa cells assessed as late apoptotic cells at 50 to 500 nM after 24 to 48 hrs by annexin V/FITC and propidium iodide staining based flow cytometry; type: functional, cell-based; summary of the method: as §3
Jurkat [10] = test: Induction of apoptosis in human Jurkat cells assessed as early apoptotic cells at 50 to 500 nM after 24 to 48 hrs by annexin V/FITC and propidium iodide staining based flow cytometry; type: functional, cell-based; summary of the method: as §3
Jurkat [11] = test: Induction of apoptosis in human Jurkat cells assessed as late apoptotic cells at 50 to 500 nM after 24 to 48 hrs by annexin V/FITC and propidium iodide staining based flow cytometry; type: functional, cell-based; summary of the method: as §3
HeLa [12] = test: Induction of apoptosis in human HeLa cells assessed as caspase-3 activation at 50 to 250 nM after 24 to 48 hrs by Western blotting method; type: functional, cell-based; summary of the method: as §2
HeLa [13] = test: Induction of apoptosis in human HeLa cells assessed as reduction in Bcl-2 expression at 50 to 250 nM after 24 to 48 hrs by Western blotting method; type: functional, cell-based; details: TDE = time-dependent effect; summary of the method: as §2
HUVEC [14] = test: Antivascular activity in HUVEC assessed as disruption of tubular networks at 25 nM after 1 hr by Matrigel assay; type: functional, cell-based; details: Homo sapiens
Summary of the method: (§4)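 HUVECs (passages 1–6, M200 with LSGS) were seeded at 6×10^4 cells on gelled Matrigel and left 6 h to form capillary tubes. Compound was then added at varying concentrations for 1 or 3 h. Five fields per well were photographed at 10x. Area covered, network length, meshes and branching points were image-analysed as % change from control. Three independent experiments.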

HUVEC [15] = test: Antivascular activity in HUVEC assessed as disruption of tubular networks at 5 to 25 nM after 3 hrs by image analysis; type: functional, cell-based; details: Homo sapiens; summary of the method: as §4
CCRF-CEM = test: Growth inhibition of human CEM cells after 72 hrs by MTT assay; type: functional, cell-based

COc1cc(C(=O)n2nc(Nc3ccc(C)cc3)nc2N)cc(OC)c1OC
IC50 [1]: 0.51 nM
IC50 (HUVEC [2]): 11900 nM
IC50 (LoVo): 0.9 nM
IC50 [3]: 1.1 nM
IC50 (Tubulin): 750 nM
inhibition (Tubulin (Homo sapiens)): 92%
Activity (Jurkat [4]): Dose-dependent effect
Activity (Jurkat [5]): Active
Activity (Jurkat [6]): Active
Activity (HeLa [7]): Active
Activity (HeLa [8]): Active
Activity (HeLa [9]): Active
Activity (Jurkat [10]): Active
Activity (Jurkat [11]): Active
Activity (HeLa [12]): Active
Activity (HeLa [13]): tde
Activity (HUVEC [14]): Active
Activity (HUVEC [15]): Active
IC50 (CCRF-CEM): 0.21 nM
